From ChEMBL document CHEMBL1153848, “Design and synthesis of azolopyrimidoquinolines, pyrimidoquinazolines as anti-oxidant, anti-inflammatory and analgesic activities” (2009)
Activity calls are given as the source filed them.

Legend:
[1] = Protection against bleomycin-induced damage in calf thymus type 1 DNA assessed as absorbance at 532 nm after 1 hr; parameters: concentration or dose not given beside the values
In short: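 Reaction mixture: calf thymus DNA 0.5 mg/mL, bleomycin sulfate 0.05 mg/mL, MgCl2 5 mM, […], sample at various concentrations; 37 °C for 1 h. Stopped with EDTA (0.1 M), then TBA (1% w/v) plus HCl (25% v/v), heated 80 °C 10 min. After centrifugation, DNA damage read as absorbance increase at 532 nm. L-ascorbic acid as positive control.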

Mus musculus [2] = assay: Peripheral analgesic activity in Swiss albino mouse assessed as protection against acetic acid-induced writhing response at 20 mg/kg, po administered 30 mins before acetic acid challenge measured after 3 hrs relative to control; assay type: functional
Kidney = assay: Antioxidant activity in Sprague-Dawley rat kidney assessed as inhibition of lipid peroxidation; assay type: functional, tissue-based
Rattus norvegicus [3] = assay: Antiinflammatory activity in Sprague-Dawley rat assessed as protection against carrageenan-induced hind paw edema at 20 mg/kg, po administered 1 hr before carrageenan challenge measured after 2 hrs; assay type: functional
In short: (§1)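 Adult female albino rats (150–180 g), fasted 18 h, six per group. Aqueous suspension in distilled water given orally at 20 mg/kg 1 h before subplantar injection of 0.1 mL 1% w/v carrageenan into the left hind paw. Vehicle controls got 0.5 mL water; diclofenac sodium 20 mg/kg po was the reference. Paw volume was measured by mercury plethysmometer before injection and hourly for 4 h. Inhibition = (Ec−Et)/Ec, with edema = (Vt−V0)/V0.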

[4] = Antioxidant activity in Sprague-Dawley rat erythrocytes assessed as peroxyl radical-induced hemolysis after 1 hr; assay type: functional, Erythrocyte
Rattus norvegicus [5] = assay: Antiinflammatory activity in Sprague-Dawley rat assessed as protection against carrageenan-induced hind paw edema at 20 mg/kg, po administered 1 hr before carrageenan challenge measured after 1 hr; assay type: functional; in short: as §1
Mus musculus [6] = assay: Peripheral analgesic activity in Swiss albino mouse assessed as protection against acetic acid-induced writhing response at 20 mg/kg, po administered 30 mins before acetic acid challenge measured after 2 hrs relative to control; assay type: functional
[7] = Antioxidant activity assessed as ABTS radical scavenging activity at 2 mM; assay type: functional
In short: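 ABTS radical scavenging, read as the fall in colour absorbance after MeOH/phosphate buffer (1:1) is added. % inhibition = (A_control − A_test)/A_control × 100. The negative control uses MeOH/phosphate buffer (1:1) in place of compound, the blank omits ABTS, and ascorbic acid is the positive control.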

Rattus norvegicus [8] = assay: Antiinflammatory activity in Sprague-Dawley rat assessed as protection against carrageenan-induced hind paw edema at 20 mg/kg, po administered 1 hr before carrageenan challenge measured after 3 hrs; assay type: functional; in short: as §1
Mus musculus [9] = assay: Peripheral analgesic activity in Swiss albino mouse assessed as protection against acetic acid-induced writhing response at 20 mg/kg, po administered 30 mins before acetic acid challenge measured after 30 mins relative to control; assay type: functional
Mus musculus [10] = assay: Central analgesic activity in Swiss albino mouse assessed as thermal stimuli reaction time at 20 mg/kg, po after 90 mins by hot plate method; assay type: functional
In short: (§2)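 Swiss mice of both sexes (25–30 g), six per group, on a hot plate held at 53 ± 0.5 °C. Latency was timed to hind-paw licking or jumping, with a 60 s cut-off. It was measured before dosing, then at 15, 30, 60 and 90 min after an oral aqueous suspension at 20 mg/kg. Controls were untreated; oral diclofenac sodium 20 mg/kg was the reference.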

Mus musculus [11] = assay: Peripheral analgesic activity in Swiss albino mouse assessed as protection against acetic acid-induced writhing response at 20 mg/kg, po administered 30 mins before acetic acid challenge measured after 1 hr relative to control; assay type: functional
Mus musculus [12] = assay: Central analgesic activity in Swiss albino mouse assessed as thermal stimuli reaction time at 20 mg/kg, po after 60 mins by hot plate method; assay type: functional; in short: as §2
Brain = assay: Antioxidant activity in Sprague-Dawley rat brain assessed as inhibition of lipid peroxidation; assay type: functional, tissue-based
Mus musculus [13] = assay: Central analgesic activity in Swiss albino mouse assessed as thermal stimuli reaction time at 20 mg/kg, po after 30 mins by hot plate method; assay type: functional; in short: as §2

| Structure (SMILES) | Activity [1] | Activity (Mus musculus [2]) | Activity (Kidney) | Activity (Rattus norvegicus [3]) | Activity [4] | Activity (Rattus norvegicus [5]) | Activity (Mus musculus [6]) | inhibition [7] | Activity (Rattus norvegicus [8]) | Activity (Mus musculus [9]) | Activity (Mus musculus [10]) | Activity (Mus musculus [11]) | Activity (Mus musculus [12]) | Activity (Brain) | Activity (Mus musculus [13]) |
| --- | --- | --- | --- | --- | --- | --- | --- | --- | --- | --- | --- | --- | --- | --- | --- |
| O=C1O[C@H]([C@@H](O)CO)C(O)=C1O | 0.02 | – | – | – | – | – | – | – | – | – | – | – | – | – | – |
| O=c1[nH]c(=S)[nH]c2c1C(c1ccccc1)C1=C(N2)/C(=C/c2ccccc2)CCC1 (stereo not given) | 0.025 | 50.1% | Active | 53.2% | 35.75% | 49% | 69.2% | 81.5% | 41% | 61.2% | 11.67 min | 65.1% | 10.41 min | Active | 9.42 min |
| CCn1c(SC)nc2nc3c(c(-c4ccc(Cl)cc4)c2c1=O)CCC/C3=C/c1ccc(Cl)cc1 | 0.021 | – | Active | – | 3.93% | – | – | 37% | – | – | – | – | – | Active | – |
| Cc1c(C(=O)/C=C/c2ccccc2)sc2nc3nc4c(c(-c5ccc(Cl)cc5)c3c(=O)n12)CCC/C4=C/c1ccc(Cl)cc1 | 0.035 | – | Active | – | 4.54% | – | – | 38.9% | – | – | – | – | – | Active | – |
| O=c1/c(=C/c2ccccc2)sc2nc3nc4c(c(-c5ccc(Cl)cc5)c3c(=O)n12)CCC/C4=C/c1ccc(Cl)cc1 | – | 60.3% | Active | 59.3% | 5.75% | 59.8% | 77.2% | 40.7% | 42.3% | 73.2% | 11.08 min | 76% | 10.78 min | Active | 9.16 min |
| C/C(=N/NC(N)=S)c1sc2nc3nc4c(c(-c5ccc(Cl)cc5)c3c(=O)n2c1C)CCC/C4=C/c1ccc(Cl)cc1 | 0.065 | – | Active | – | 6.21% | – | – | 63% | – | – | – | – | – | Active | – |
